In ChEMBL document CHEMBL1671663, “In vivo characterization of the peptide deformylase inhibitor LBM415 in murine infection models” (Antimicrob Agents Chemother, 2009):
In brackets after ≈: the same amount, converted by molar mass.

Legend:
Streptococcus pneumoniae [1] = assay: Antimicrobial activity against multiple drug resistant Streptococcus pneumoniae ATCC 700677 infected in po dosed BALB/c mouse administered twice daily for 3 days; assay type: functional; settings: ATCC 700677, po, 72 h
How it was run: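 Female BALB/c mice (19–23 g) infected intraperitoneally with ATCC 700677 from a 5-h Todd-Hewitt–30% horse serum log culture, suspended in 5% hog mucin, 1.5 × 10^7 to 2 × 10^7 CFU/mouse. Groups of 5–6, typically three dose levels; vehicle controls. Dosed 1, 5, 17, 27, 42, 51 h post-infection. ED50 from day-8 survival by probit analysis, with 95% CI.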

Staphylococcus aureus [2] = assay: Antimicrobial activity against methicillin-susceptible Staphylococcus aureus ATCC 49951 by broth microdilution method; assay type: functional
How it was run: (§1)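 MICs determined by broth microdilution following CLSI guidelines. Inocula came from overnight Mueller-Hinton broth (ATCC 49951, NB01021) or overnight Trypticase soy agar culture (ATCC 6301). ATCC 6303 and ATCC 700677 came from a 5-h log culture in Todd-Hewitt broth–30% horse serum.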

Staphylococcus aureus [3] = assay: Antimicrobial activity against methicillin-susceptible Staphylococcus aureus ATCC 13709 by broth microdilution method; assay type: functional
How it was run: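 MIC by broth microdilution following CLSI guidelines.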

Staphylococcus aureus [4] = assay: Antimicrobial activity against methicillin-resistant Staphylococcus aureus NB01021 by broth microdilution method; assay type: functional; how it was run: as §1
Streptococcus pneumoniae [5] = assay: Antimicrobial activity against Streptococcus pneumoniae ATCC 6301 by broth microdilution method; assay type: functional; how it was run: as §1
Streptococcus pneumoniae [6] = assay: Antimicrobial activity against Streptococcus pneumoniae ATCC 6303 by broth microdilution method; assay type: functional; how it was run: as §1
Streptococcus pneumoniae [7] = assay: Antimicrobial activity against multiple drug-resistant Streptococcus pneumoniae ATCC 700677 by broth microdilution method; assay type: functional; how it was run: as §1
Staphylococcus aureus [8] = assay: Antimicrobial activity against methicillin-resistant Staphylococcus aureus NB01021 infected in sc dosed BALB/c mouse administered 0, 4, 23 hrs post infection; assay type: functional
How it was run: (§2)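 Female BALB/c mice (19–23 g) infected intraperitoneally with MRSA NB01021 in 5% hog gastric mucin, 2.1 × 10^7 to 2.8 × 10^7 CFU/mouse (0.3 ml), 10–100× minimal lethal dose. Three dose levels, groups of 5–6; vehicle controls. Treatment 0, 4 and 23 h post-infection. Observed 8 days; ED50 with 95% CI by probit analysis of day-8 survival.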

Staphylococcus aureus [9] = assay: Antimicrobial activity against methicillin susceptible Staphylococcus aureus ATCC 49951 infected in sc dosed NMRI mouse treated 1 and 5 hrs post infection; assay type: functional; settings: ATCC 49951, sc
How it was run: (§3)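 Intraperitoneal infection (0.3 ml/mouse, 10 to 100 times minimal lethal dose) with inoculum in 0.86% NaCl; ATCC 49951 grown overnight in Mueller-Hinton broth (1.7 × 10^7 to 2.2 × 10^7 CFU/mouse), ATCC 13709 in tryptic soy broth (7.3 × 10^7 to 2 × 10^8 CFU/mouse). Groups of 5 to 6 mice, typically three doses, treated 1 and 5 h postinfection; vehicle controls. ED50 by probit analysis of day-8 survival.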

Staphylococcus aureus [10] = assay: Antimicrobial activity against methicillin susceptible Staphylococcus aureus ATCC 13709 infected in sc dosed NMRI mouse treated 1 and 5 hrs post infection; assay type: functional; settings: ATCC 13709, sc
How it was run: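 Systemic infection: ATCC 13709 grown overnight in tryptic soy broth and suspended in 0.86% NaCl. Given intraperitoneally at 7.3 × 10^7 to 2 × 10^8 CFU/mouse, 10–100× the minimal lethal dose, 0.3 ml/mouse. Groups of 5–6 mice, typically three dose levels; controls got vehicle. Dosed 1 and 5 h post-infection. Survival followed 8 days; ED50 (protection of 50%) with 95% CI by probit analysis of day-8 survival.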

Staphylococcus aureus [11] = assay: Antimicrobial activity against methicillin-resistant Staphylococcus aureus NB01021 infected in po dosed BALB/c mouse administered 0, 4, 23 hrs post infection; assay type: functional; how it was run: as §2
Staphylococcus aureus [12] = assay: Antimicrobial activity against methicillin susceptible Staphylococcus aureus ATCC 49951 infected in po dosed NMRI mouse treated 1 and 5 hrs post infection; assay type: functional; settings: ATCC 49951, po; how it was run: as §3
Staphylococcus aureus [13] = assay: Antimicrobial activity against methicillin susceptible Staphylococcus aureus ATCC 13709 infected in po dosed NMRI mouse treated 1 and 5 hrs post infection; assay type: functional; settings: ATCC 13709, po; how it was run: as §3
Streptococcus pneumoniae [14] = assay: Antimicrobial activity against Streptococcus pneumoniae ATCC 6301 infected in po dosed NMRI mouse administered thrice daily for 4 days; settings: ATCC 6301, po, 96 h
Streptococcus pneumoniae [15] = assay: Antimicrobial activity against Streptococcus pneumoniae ATCC 6303 infected in po dosed BALB/c mouse pneumonia model assessed as complete eradication of bacteria administered twice daily 3 days starting 16 hrs post infection; assay type: functional; settings: Streptococcus pneumoniae, ATCC 6303, po
How it was run: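 Anesthetized (ketamine/xylazine) female BALB/c mice (19 to 22 g) inoculated intranasally with 50 µl log-phase culture (1.4 × 10^5 CFU/mouse). Oral treatment, six mice per group, at 16, 27, 40, 51, 64 and 75 h postinfection; vehicle controls. Lungs harvested one day after last dose, homogenized, plated; log10 CFU/lung. Deaths assigned 9 log10 CFU/lung; Kruskal-Wallis with Dunn's test versus control.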

| Structure (SMILES) | ED50 (Streptococcus pneumoniae [1]) | MIC (Staphylococcus aureus [2]) | MIC (Staphylococcus aureus [3]) | MIC (Staphylococcus aureus [4]) | MIC (Streptococcus pneumoniae [5]) | MIC (Streptococcus pneumoniae [6]) | MIC (Streptococcus pneumoniae [7]) | ED50 (Staphylococcus aureus [8]) | ED50 (Staphylococcus aureus [9]) | ED50 (Staphylococcus aureus [10]) | ED50 (Staphylococcus aureus [11]) | ED50 (Staphylococcus aureus [12]) | ED50 (Staphylococcus aureus [13]) | ED50 (Streptococcus pneumoniae [14]) | ED50 (Streptococcus pneumoniae [15]) |
| --- | --- | --- | --- | --- | --- | --- | --- | --- | --- | --- | --- | --- | --- | --- | --- |
| CC1(C)S[C@@H]2[C@H](NC(=O)COc3ccccc3)C(=O)N2[C@H]1C(=O)O [PENICILLIN V] | > 60 mg/kg | – | – | – | – | – | – | – | – | – | – | – | – | – | – |
| CC1(C)S[C@@H]2[C@H](NC(=O)Cc3ccccc3)C(=O)N2[C@H]1C(=O)O [PENICILLIN G] | – | ≤ 0.125 µg/mL | ≤ 0.125 µg/mL | 64 µg/mL (≈ 191 µM) | 0.03 µg/mL (≈ 0.0897 µM) | 0.06 µg/mL (≈ 0.179 µM) | 32 µg/mL (≈ 95.7 µM) | > 135 mg/kg | – | – | – | – | – | – | – |
| CN[C@H](CC(C)C)C(=O)N[C@H]1C(=O)N[C@@H](CC(N)=O)C(=O)N[C@H]2C(=O)N[C@H]3C(=O)N[C@H](C(=O)N[C@H](C(=O)O)c4cc(O)cc(O)c4-c4cc3ccc4O)[C@H](O)c3ccc(c(Cl)c3)Oc3cc2cc(c3O[C@@H]2O[C@H](CO)[C@@H](O)[C@H](O)[C@H]2O[C@H]2C[C@](C)(N)[C@H](O)[C@H](C)O2)Oc2ccc(cc2Cl)[C@H]1O [VANCOMYCIN] | – | – | – | – | 0.5 µg/mL (≈ 0.345 µM) | 0.5 µg/mL (≈ 0.345 µM) | ≤ 0.125 µg/mL | 2.5 mg/kg | 1.5 mg/kg | 2.8 mg/kg | – | – | – | – | – |
| CC(=O)NC[C@H]1CN(c2ccc(N3CCOCC3)c(F)c2)C(=O)O1 [LINEZOLID] | – | 1 µg/mL (≈ 2.96 µM) | 1 µg/mL (≈ 2.96 µM) | 1 µg/mL (≈ 2.96 µM) | – | – | 0.25 µg/mL (≈ 0.741 µM) | – | 7.4 mg/kg | – | 2 mg/kg | 7 mg/kg | 10.3 mg/kg | 5.6 mg/kg | – |
| COc1c(N2C[C@@H]3CCCN[C@@H]3C2)c(F)cc2c(=O)c(C(=O)O)cn(C3CC3)c12 [MOXIFLOXACIN] | – | 0.06 µg/mL (≈ 0.149 µM) | ≤ 0.03 µg/mL | 1 µg/mL (≈ 2.49 µM) | 0.5 µg/mL (≈ 1.25 µM) | 0.5 µg/mL (≈ 1.25 µM) | ≤ 0.06 µg/mL | – | – | – | – | – | – | – | 14.3 mg/kg |
